# Only some compounds are listed: those with a hit (about 1.5% of all), similar ones and a draw of the others.
# APJ ag: activates the human apelin receptor APJ | CHO-K1 APJ PathHunter beta-arrestin, luminescence; 0% DMSO wells, 100% apelin | 330,000 compounds, 0.11% hits | activation, % at 20 µM | AID 2520;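 active = activation more than six SD over the plate average, tested at 20 µM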;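 also: 0% = DMSO alone and 100% = apelin-13 at 10 nM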
#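 Test system: CHO-K1 APJ beta-arrestin complementation cell line | Compound: Single test compound dose, 20 µM final, 1% DMSO | Incubation: Compound 90 min 25 °C, reagent 1 h | Measured by: beta-gal luminescence | Read-out basis: APJ–arrestin association signal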
# APJ antag: APJ receptor antagonism; P35414; CHO-K1 APJ beta-arrestin complementation, luminescence; inhibition, % at 20 µM; 330,000 compounds, 0.32% hits;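 active = inhibition above about 40% at 20 µM, limit read from the data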;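 also: cells challenged with 10 nM apelin-13 agonist together with compound; plate controls were apelin-13 plus DMSO wells for no effect and DMSO wells lacking apelin-13 for full effect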
# EBI2 antag: blocks human EBI2 receptor beta-arrestin signaling | 360,000 compounds, 0.81% hits | EBI2 beta-arrestin recruitment, luminescence, 7a,25-OHC stimulated | P32249 | inhibition, % at 5 µM; in the data active = inhibition above about 38%;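 also: enzyme fragment complementation signal reports receptor beta-arrestin coupling in cells; 0% = agonist plus DMSO wells and 100% = wells without agonist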
# Target sequence (P32249 whole entry, looked up, the tested form may be a part): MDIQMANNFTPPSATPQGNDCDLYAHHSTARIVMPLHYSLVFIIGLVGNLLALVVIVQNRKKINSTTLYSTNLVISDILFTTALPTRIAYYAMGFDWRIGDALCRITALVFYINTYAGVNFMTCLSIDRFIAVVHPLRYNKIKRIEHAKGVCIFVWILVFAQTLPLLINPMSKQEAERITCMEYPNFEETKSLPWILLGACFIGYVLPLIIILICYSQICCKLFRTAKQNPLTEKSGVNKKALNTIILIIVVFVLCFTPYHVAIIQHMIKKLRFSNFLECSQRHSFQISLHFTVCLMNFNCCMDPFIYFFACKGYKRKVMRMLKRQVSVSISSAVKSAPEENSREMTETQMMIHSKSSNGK
# CCR6 antag: antagonists of human CCR6 receptor; P51684; AID 493098; inhibition, % at 20 µM; 340,000 compounds, 0.49% hits; CHO-K1 CCR6 PathHunter beta-arrestin, luminescence, CCL20-stimulated;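 active = compounds whose inhibition of the agonist-driven luminescence signal at 20 µM reaches about 50%, limit read from the data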;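 also: cells stimulated with CCL20 at 14 nM final; plate controls were DMSO with CCL20 for no effect and DMSO without agonist for full effect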
# CXCR6 block: blocks human CXCR6 beta-arrestin recruitment | inhibition, % at 20 µM | O00574 | AID 602244 | CHO-K1 PathHunter CXCR6 beta-arrestin, luminescence | 360,000 compounds, 0.36% hits; in the data active = inhibition above about 34%, passing the limit was not always enough;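 also: antagonist mode with CXCL16 agonist at 10 nM final; 0% = 10 nM CXCL16 with DMSO and 100% = unstimulated wells without agonist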
# EBI2 antag conf: EBI2 (human) antagonism, single concentration confirmation; 2,400 compounds, 29% hits; EBI2 beta-arrestin luminescence, 7a,25-OHC antagonism; inhibition, % at 5 µM; shares compounds with EBI2 antag;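 active = inhibition of at least 50%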
# EBI2 ag: counter-screen for EBI2 antagonists: EBI2 agonist activity; shares compounds with EBI2 antag; EBI2-expressing cells, agonist mode, luminescence, 60 min; 0% vehicle, 100% 7α,25-dihydroxycholesterol control; activation, % at 5 µM; 2,400 tested, under 10 active; AID 652000;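 active = activation of at least 50%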
# bGal cs: counter-screen for EBI2 antagonists: E. coli beta-galactosidase inhibition; shares compounds with EBI2 antag; purified beta-galactosidase, luminescent Galacton Star, 15 min; inhibition, % at 5 µM; 2,400 compounds, 1% hits;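 active = replicate-average signal at least 3 plate SD below neutral wells, shown as high inhibition, flagging enzyme-inhibiting false positives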;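 also: 0% = DMSO wells with enzyme and 100% = wells lacking enzyme; higher means stronger loss of beta-gal luminescence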
# Active calls of the source: *; nt = no result shown.
SMILES,APJ ag,APJ antag,EBI2 antag,CCR6 antag,CXCR6 block,EBI2 antag conf,EBI2 ag,bGal cs
COc1ccc(-n2c(SCC(=O)NNC(=O)c3ccc(C)cc3)nnc2-c2ccncc2)cc1,-2,5,55*,-1,-9,30,2,3
Cc1ccc(C(=O)C=Cc2cccc(C)c2)cc1,nt,nt,25,27,7,nt,nt,nt
COc1ccccc1Nc1ccc(C(=O)NC2CCCCC2)cn1,-6,-4,10,15,-2,nt,nt,nt
COc1ccc(N2C(=O)CC(Cc3ccccc3)C2=O)cc1 (stereo unspecified),-2,-12,-8,3,-3,nt,nt,nt
Cc1c(C(=O)N2CCN(S(=O)(=O)c3ccccc3)CC2)oc2ccc(Br)cc12,-3,-1,58*,9,1,35,0,9
O=C(Cc1ccc(Br)cc1)Nc1ccccc1Cl,-1,-12,-4,13,0,nt,nt,nt
Cc1cccc(S(=O)(=O)c2c(N)n(/N=C/c3ccco3)c3nc4ccccc4nc23)c1,1,-33,59*,7,5,68*,0,4
COc1cc2cc(C(c3nnnn3C3CCCC3)N(C)C3CCCCC3)c(=O)[nH]c2cc1OC (stereo unspecified),-2,-2,58*,-7,8,54*,2,3
Cc1ccc(C(=O)N2CCC(C(=O)c3c(C)cc(C)cc3C)CC2)cc1,0,-8,43*,0,-11,14,0,-11
CCOc1ccc(NC(=S)Nc2ccc(F)cc2)cc1,-2,9,59*,-11,-8,41,0,8
Cc1ccccc1CSc1nnc2ccc(-c3ccncc3)nn12,0,15,-10,12,1,nt,nt,nt
NS(=O)(=O)c1ccc(N/N=C/c2cn(-c3ccccc3)nc2-c2ccccc2)c([N+](=O)[O-])c1,-3,3,16,11,3,nt,nt,nt
COc1cc(OC)cc(C(=O)N2CCN(C(=O)c3ccc(-c4ccccc4)cc3)CC2)c1,-1,-12,89*,-6,1,67*,-1,-1
CC(C)Oc1ccc(S(=O)(=O)N2CCOCC2)cc1NC(=O)Cc1c(F)cccc1Cl,-4,7,7,9,-4,nt,nt,nt
O=[N+]([O-])c1ccc(Cl)cc1Sc1cccc2cccnc12,-3,8,5,-14,2,nt,nt,nt
C#Cc1ccc([C@H]2C=C(C(=O)N3CCN(Cc4ccc5c(c4)OCO5)CC3)O[C@@H](OCC)[C@@H]2CCCO)cc1,5,5,55*,10,-2,22,1,5
COc1cccc(CN2CCN(C(=O)c3cccc(OC)c3)CC2)c1,-1,4,-4,13,3,nt,nt,nt
Cc1cc(Br)cn2c(Cc3cccc(F)c3)c(-c3ccc(C#N)cc3)nc12,nt,nt,26,nt,8,nt,nt,nt
COc1ccccc1CNC(=O)C(=O)NCC(c1ccco1)N1CCOCC1 (stereo unspecified),-2,-8,3,5,1,nt,nt,nt
O=C1c2ccccc2C(c2nnnn2Cc2ccccc2)N1Cc1ccc2c(c1)OCO2 (stereo unspecified),nt,nt,6,nt,6,nt,nt,nt
CC(=O)Nc1ccc(OC(F)(F)C(F)C(F)(F)F)c(NC(C)=O)c1 (stereo unspecified),-1,-10,-2,-2,-10,nt,nt,nt
COc1ccc([N+](=O)[O-])cc1NC(=S)NC(C)=O,-2,16,-4,12,4,nt,nt,nt
COc1cc(S(=O)(=O)NC2CCCC2)ccc1-n1cnnn1,1,-1,-7,19,-10,nt,nt,nt
O=C(/C=C/c1cn(-c2ccccc2)nc1-c1cccnc1)c1ccco1,1,-4,44*,14,8,65*,3,2
Fc1ccccc1N1CCN(C(c2ccnc3ccccc23)c2nnnn2-c2ccc3c(c2)OCCO3)CC1 (stereo unspecified),nt,nt,13,nt,12,nt,nt,nt
SMILES,APJ ag,APJ antag,EBI2 antag,CCR6 antag,CXCR6 block,EBI2 antag conf,EBI2 ag,bGal cs
Clc1cccc(Nc2nc(-c3cccnc3)cs2)c1,0,0,48*,-7,-1,53*,0,7
CCCCNC(=O)C(NC(=O)c1ccc(-c2ccccc2)cc1)C(=O)c1ccccc1 (stereo unspecified),nt,nt,-5,nt,nt,nt,nt,nt
COc1cccc(NC(=O)Cn2c3ccc(F)cc3c3nc4n(c(=O)c32)CCCS4)c1,1,-8,92*,1,10,72*,1,7
CCN1CCN(C(=O)/C=C/c2ccc(C)cc2)CC1,-9,-9,95*,4,4,84*,2,5
CCNc1nc(-c2sc(NC(=O)C(C)(C)C)nc2C)c(-n2cc(-c3ccccc3)nn2)s1,nt,nt,-44,nt,-6,nt,nt,nt
O=C(CCN1CCN(C/C=C/c2ccccc2)CC1)Nc1ccc(Cl)cc1,-4,-25,-7,2,-7,nt,nt,nt
CCc1ccc2oc(C(=O)N3CCN(C)CC3)cc(=O)c2c1,-5,15,45*,5,-11,8,1,6
COc1ccc(-n2c(Cc3cccn3C)nnc2SCC(=O)Nc2ccc(C)c(Cl)c2)cc1,-4,1,47*,20,-11,23,-1,11
CN(Cc1ccccc1)C(=O)c1cc2cc(F)ccc2[nH]1,0,-2,55*,10,5,58*,0,7
O=C(c1ccc2ncsc2c1)N1CCN(c2ccccc2Cl)CC1,-1,-2,74*,-3,0,54*,1,1
COc1ccc(-c2nc3c(c(=O)[nH]c(=O)n3Cc3ccccc3)n2C)cc1,-3,-2,10,6,15,nt,nt,nt
Cc1cc2cc(CNC(=O)c3ccc(S(=O)(=O)N4CCCCC4)cc3)ccc2[nH]1,1,-19,47*,6,-4,36,1,8
CC(NC(=O)/C=C/c1ccc(Br)cc1)c1ccc(Cl)cc1 (stereo unspecified),1,-14,54*,12,-6,31,0,-8
Cc1cccc2c1-c1sc(C(=O)N3CCc4ccccc4C3)cc1CO2,-2,2,11,9,-2,nt,nt,nt
O=C1C=C(c2ccc3ncccc3c2)C[C@@H](c2ccc(F)cc2)C1,-4,9,75*,13,-6,61*,-1,4
O=C(O)c1ccc(-c2ccc(Cl)cc2Cl)o1,-3,-13,-5,-4,4,nt,nt,nt
O=C(c1ccc2ncsc2c1)N1CCN(c2nc3ccccc3s2)CC1,1,14,6,8,-8,nt,nt,nt

# Screens from PubChem.
